Experiments:
[1] = Protection index, ratio of azidothymidine CC50 to test compound CC50 for human PBMC; type: ADME, tissue-based; conditions: read-out: PI
[2] = Cytotoxicity against human PBMC assessed as reduction in cell viability after 72 hrs by XTT assay; type: tissue-based
Summary of the method: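 Primary human PBMCs, 2×10^4 cells/well, exposed to compounds at several concentrations for 72 h. XTT (5 mg/mL) with 0.01 % PMS in DMEM then added for 4 h at 37 °C. Absorbance read at 492 and 620 nm. CC50 obtained by linear regression of dose-response curves.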

[3] = Inhibition of recombinant HIV1 HXB2 reverse transcriptase RDDP activity assessed as reduction in biotin/digoxin-dU incorporation into polirA-oligodU template primer measured after 30 mins by ELISA; parameters: species or system HIV-1 M:B_HXB2R
Summary of the method: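 Purified recombinant HIV-1 RT (HXB2 clone), 3 U, incubated with compounds over a concentration range and poly(rA)-oligo(dU). Biotin- and digoxin-labelled dU (equimolar) incorporated at 37 °C for 30 min, stopped with 0.5 M EDTA. Product captured on streptavidin-coated plates and detected with peroxidase-tagged anti-digoxin antibody. Absorbance read at 570 nm against 690 nm reference. IC50 from linear regression of dose-response curves.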

[4] = tested on: HIV1 HXB2 reverse transcriptase RDDP activity; test: Selectivity index, ratio of CC50 for human PBMC to IC50 for inhibition of recombinant HIV1 HXB2 reverse transcriptase RDDP activity; type: toxicity; conditions: read-out: Ratio CC50/IC50

SMILES | selectivity ratio [1] | CC50 at 72 h [2] | IC50 [3] | selectivity ratio [4]
O=C(OC[C@H]1O[C@@H](n2cc(C(=O)NCc3ccc(Cl)cc3)c(=O)c3cc(F)ccc32)[C@H](OC(=O)c2ccccc2)[C@@H]1OC(=O)c1ccccc1)c1ccccc1 | > 10 | > 1000 µM | 2.8 µM | –
O=C(OC[C@H]1O[C@@H](n2cc(C(=O)NCc3ccc(Cl)cc3)c(=O)c3cc(Cl)ccc32)[C@H](OC(=O)c2ccccc2)[C@@H]1OC(=O)c1ccccc1)c1ccccc1 | > 10 | > 1000 µM | 8.8 µM | –
O=C(NCc1ccc(Cl)cc1)c1cn([C@@H]2O[C@H](CO)[C@@H](O)[C@H]2O)c2ccccc2c1=O | > 10 | > 1000 µM | 29.2 µM | –
O=C(Nc1ccc(Cl)cc1)c1cn([C@@H]2O[C@H](CO)[C@@H](O)[C@H]2O)c2ccc(Cl)cc2c1=O | > 10 | > 1000 µM | 8 µM | –
O=C(OC[C@H]1O[C@@H](n2cc(C(=O)NCc3ccc(Cl)cc3)c(=O)c3cc(C(F)(F)F)ccc32)[C@H](OC(=O)c2ccccc2)[C@@H]1OC(=O)c1ccccc1)c1ccccc1 | > 10 | > 1000 µM | 2.9 µM | –
O=C(NCc1ccc(Cl)cc1)c1cn([C@@H]2O[C@H](CO)[C@@H](O)[C@H]2O)c2ccc(C(F)(F)F)cc2c1=O | > 10 | > 1000 µM | 3.9 µM | –
O=C(NC1CCCCC1)c1cn([C@@H]2O[C@H](CO)[C@@H](O)[C@H]2O)c2ccc(Cl)cc2c1=O | > 10 | > 1000 µM | 22.4 µM | –
COc1ccc(NC(=O)c2cn([C@@H]3O[C@H](COC(=O)c4ccccc4)[C@@H](OC(=O)c4ccccc4)[C@H]3OC(=O)c3ccccc3)c3ccc(Cl)cc3c2=O)cc1 | > 10 | > 1000 µM | 6.8 µM | –
Cc1ccc2c(c1)c(=O)c(C(=O)NCc1ccc(Cl)cc1)cn2[C@@H]1O[C@H](COC(=O)c2ccccc2)[C@@H](OC(=O)c2ccccc2)[C@H]1OC(=O)c1ccccc1 | > 10 | 1390 µM | 1.6 µM | 830
O=C(OC[C@H]1O[C@@H](n2cc(C(=O)NC3CCCCC3)c(=O)c3cc(Cl)ccc32)[C@H](OC(=O)c2ccccc2)[C@@H]1OC(=O)c1ccccc1)c1ccccc1 | > 10 | > 1000 µM | 8.6 µM | –
Cc1ccc2c(c1)c(=O)c(C(=O)NCc1ccc(Cl)cc1)cn2[C@@H]1O[C@H](CO)[C@@H](O)[C@H]1O | > 10 | > 1000 µM | 4.3 µM | –
Cc1ccc(NC(=O)c2cn([C@@H]3O[C@H](COC(=O)c4ccccc4)[C@@H](OC(=O)c4ccccc4)[C@H]3OC(=O)c3ccccc3)c3ccc(Cl)cc3c2=O)cc1 | > 10 | > 1000 µM | 16.6 µM | –
O=C(OC[C@H]1O[C@@H](n2cc(C(=O)Nc3ccc(F)cc3)c(=O)c3cc(Cl)ccc32)[C@H](OC(=O)c2ccccc2)[C@@H]1OC(=O)c1ccccc1)c1ccccc1 | > 10 | > 1000 µM | 7.3 µM | –
O=C(Nc1ccccc1)c1cn([C@@H]2O[C@H](CO)[C@@H](O)[C@H]2O)c2ccc(Cl)cc2c1=O | > 10 | > 1000 µM | 2.6 µM | –
O=C(OC[C@H]1O[C@@H](n2cc(C(=O)Nc3ccccc3)c(=O)c3cc(Cl)ccc32)[C@H](OC(=O)c2ccccc2)[C@@H]1OC(=O)c1ccccc1)c1ccccc1 | > 10 | > 1000 µM | 19.5 µM | –
O=C(OC[C@H]1O[C@@H](n2cc(C(=O)NCc3ccc(Cl)cc3)c(=O)c3ccccc32)[C@H](OC(=O)c2ccccc2)[C@@H]1OC(=O)c1ccccc1)c1ccccc1 | > 10 | 1490 µM | 1.4 µM | 998
O=C(NCc1ccc(Cl)cc1)c1cn([C@@H]2O[C@H](CO)[C@@H](O)[C@H]2O)c2ccc(Cl)cc2c1=O | > 10 | > 1000 µM | 18.4 µM | –
O=C(NCc1ccc(Cl)cc1)c1cn([C@@H]2O[C@H](CO)[C@@H](O)[C@H]2O)c2ccc(F)cc2c1=O | > 10 | > 1000 µM | 3.9 µM | –
O=C(Nc1ccc(F)cc1)c1cn([C@@H]2O[C@H](CO)[C@@H](O)[C@H]2O)c2ccc(Cl)cc2c1=O | > 10 | > 1000 µM | 5.8 µM | –
O=C(OC[C@H]1O[C@@H](n2cc(C(=O)Nc3ccc(Cl)cc3)c(=O)c3cc(Cl)ccc32)[C@H](OC(=O)c2ccccc2)[C@@H]1OC(=O)c1ccccc1)c1ccccc1 | > 10 | > 1000 µM | 9.9 µM | –
COc1ccc(NC(=O)c2cn([C@@H]3O[C@H](CO)[C@@H](O)[C@H]3O)c3ccc(Cl)cc3c2=O)cc1 | > 10 | > 1000 µM | 3.4 µM | –
Cc1cn([C@H]2C[C@H](N=[N+]=[N-])[C@@H](CO)O2)c(=O)[nH]c1=O [ZIDOVUDINE] | – | 126 µM | 0.05 µM | –

From ChEMBL document CHEMBL4765283, “Design, synthesis, in vitro and in silico studies of novel 4-oxoquinoline ribonucleoside derivatives as HIV-1 reverse transcriptase inhibitors” (Eur J Med Chem, 2020)
